Screening data from PubChem.
Runt-SMMHC FRET: inhibitors of RUNX1 Runt–CBFb-SMMHC binding, primary screen, biochemical, FRET, Cerulean-Runt, Venus-CBFb-SMMHC, uHTS | Cerulean-Runt/Venus-CBFb-SMMHC FRET ratio 530/480, 1 h | 220,000 compounds, 0.74% hits | inhibition, % at 20 µM | Runt-related transcription factor 1 (Homo sapiens) + Core-binding factor subunit beta … | AID 1434, 2008;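 active means mean inhibition across duplicate retests at 20 µM reaching about 50%, limit read from the data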;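 further: 0% = DMSO wells and 100% = wells with excess untagged CBFb-SMMHC; inhibitors lower the FRET ratio by blocking Runt binding to CBFb-SMMHC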
Target sequence (Q01196 whole entry, looked up): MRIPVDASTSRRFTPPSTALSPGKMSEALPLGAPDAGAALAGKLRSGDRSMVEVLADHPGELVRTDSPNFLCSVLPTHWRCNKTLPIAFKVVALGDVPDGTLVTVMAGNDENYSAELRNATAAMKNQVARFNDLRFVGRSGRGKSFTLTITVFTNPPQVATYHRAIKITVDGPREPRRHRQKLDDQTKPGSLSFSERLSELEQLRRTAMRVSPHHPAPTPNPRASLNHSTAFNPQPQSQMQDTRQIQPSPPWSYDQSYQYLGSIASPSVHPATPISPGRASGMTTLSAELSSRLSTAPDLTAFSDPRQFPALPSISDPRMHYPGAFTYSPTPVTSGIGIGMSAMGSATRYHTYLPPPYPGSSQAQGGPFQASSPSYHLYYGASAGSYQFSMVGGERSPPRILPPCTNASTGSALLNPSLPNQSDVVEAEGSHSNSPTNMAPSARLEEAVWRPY
Target sequence (Q13951 whole entry, looked up): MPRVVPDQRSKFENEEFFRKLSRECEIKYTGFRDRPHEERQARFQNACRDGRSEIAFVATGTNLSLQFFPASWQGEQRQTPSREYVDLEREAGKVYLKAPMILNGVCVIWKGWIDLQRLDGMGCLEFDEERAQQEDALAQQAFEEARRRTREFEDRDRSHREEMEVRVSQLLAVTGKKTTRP
Hck-Nef inh: inhibitors of Nef-activated human Hck kinase, primary screen, biochemical, Z-Lyte FRET, 384-well, Hck-YEEI. Tyrosine-protein kinase HCK (Homo sapiens), P08631. Recombinant Hck-YEEI plus Nef, Z-Lyte FRET kinase assay. inhibition, % at 20 µM. 220,000 compounds, 0.68% hits. AID 463187, 2010;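 active means Hck-Nef kinase inhibition above about 50%, limit read from the data; inactive means inhibition below that limit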;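 further: 0% = DMSO with Hck plus Nef and 100% = Hck alone without Nef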
RanGTP-Imp inh: inhibitors of RanGTP-importin-beta interaction, primary screen, biochemical, FRET, CFP-Ran, YFP-importin-beta, homogeneous | cell-free CFP-Ran/YFP-importin-beta FRET ratio | inhibition, % (test concentration not listed) | Ran GTPase (GTP-bound) - importin-beta complex | 300,000 compounds, 1.1% hits;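 active means more than half of the replicate wells show a fall in the fluorescence ratio signal beyond about 16%, limit read from the data, passing the limit was not always enough; inconclusive means exactly half of the replicate wells pass the set limit; inactive means fewer than half of replicates pass the limit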;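 further: 0% = DMSO wells and 100% = Ran loaded with GDP instead of GTP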
Runt-CBFb FRET: inhibitors of RUNX1 Runt–CBFb binding, primary screen, biochemical, FRET, Cerulean-Runt, Venus-CBFb, uHTS; Runt-related transcription factor 1 (Homo sapiens) + Core-binding factor subunit beta …; Cerulean-Runt/Venus-CBFb FRET ratio 530/480, 1 h; inhibition, % at 20 µM; 220,000 compounds, 0.46% hits;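 active means inhibition over about 50% at 20 µM in the single-dose screen, limit read from the data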;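 further: 0% = DMSO wells and 100% = excess unlabeled CBFb competitor control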
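Assay system: Cerulean-tagged RUNX1 Runt domain (FRET donor) fusion protein / Amount: 100 nM each of Venus-CBFb and Cerulean-Runt domain / Medium: Tris buffer pH 7.5 with salts and BSA / Also added: Venus-CBFb 100 nM / Schedule: 1 h complex formation plus 1 h compound treatment, room temperature / Signal: FRET fluorescence / Read-out: loss of energy transfer signal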
CaV13 FRET inh: Primary screen for inhibitors of IQ motif and Ca2+-dependent inactivation inhibitor domain binding in CACNA1D, Förster resonance energy transfer in living cells, …; 340,000 compounds, 0.098% hits; inhibition, % at 12.3 µM; AID 743397; HEK cells, CFP/YFP FRET ICDI-IQ, plate reader, 10 min; percent FRET-ratio fall versus neutral wells;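 active means mean replicate inhibition of at least 30% and at least 1% of replicates passing that level; inconclusive means only one of the two criteria is met; inactive means neither criterion is met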;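 further: 0% = median of the neutral control wells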
* hit, by the source's call; ? = inconclusive; nt = no result given. Sampled rows, rich in hits. Any-hit rate of the full collection: about 1.5%.

SMILES | Runt-SMMHC FRET | Hck-Nef inh | RanGTP-Imp inh | Runt-CBFb FRET | CaV13 FRET inh
Clc1cnc(Nc2cccnc2)c(Cl)c1 | nt | nt | -0.8 | nt | -5.9
COc1ccc(NC2CCCN(C(=O)CSc3ccccn3)C2)cc1OC (centres undefined) | nt | nt | -2.7 | nt | -7.4
CCC(C(N)=O)N1C(=O)C2C3CCC(C3)C2C1=O (centres undefined) | nt | nt | nt | nt | -14.5
CC(=O)c1ccccc1NS(=O)(=O)c1cccc2nsnc12 | nt | nt | -2.1 | nt | 0.2
CCOC(=O)c1c(NC(=O)/C=C/C(=O)O)sc(C)c1-c1ccc(C)c(C)c1 | -5.4 | 29.8 | 7.7 | 1.3 | 1.6
Cc1ccc(-n2c(C)cc(=O)cc2C)cc1[N+](=O)[O-] | nt | nt | 0.2 | nt | -2.6
COc1ccc(C2C3=C(CC(C)(C)CC3=O)Nc3c2c(=O)[nH]c(=O)n3Cc2ccccc2)cc1 (centres undefined) | 40.3 | 1.0 | 83.7* | 101.7* | 2.4
COc1ccc2nc(NCCCNC(=O)c3cc(OC)c(OC)c(OC)c3)c(C#N)cc2c1 | 38.0 | 6.0 | 125.7* | 56.8* | -0.8
CCN(c1ccccc1)S(=O)(=O)c1cc(C(=O)OCC(=O)c2c(N)n(C)c(=O)n(C)c2=O)ccc1C | nt | nt | nt | nt | -3.5
NS(=O)(=O)c1ccc(-c2ccc(/C=C3\C(=O)Nc4ccccc43)o2)cc1 | nt | nt | 4.0 | nt | nt
COc1ccccc1N1CCN(C(=O)c2cccc(S(=O)(=O)Nc3ccccc3F)c2)CC1 | nt | nt | nt | nt | -5.8
CCOn1c(=O)c(-c2cccs2)[n+]([O-])c2ccccc21 | 9.9 | -16.1 | 20.6* | 8.2 | nt
Fc1ccc(-c2cc3nc(-c4ccccc4)cc(N4CCN(CCN5CCOCC5)CC4)n3n2)cc1 | 10.9 | 5.5 | 21.8* | 3.9 | -11.0
Cc1n[nH]c(C)c1Sc1ccccc1N=Cc1cc(Cl)cc([N+](=O)[O-])c1O | -2.2 | -9.1 | -2.5 | 2.7 | nt
Cc1ccc2nc(NCc3ccccc3)c(C#N)cc2c1 | 82.7 | 12.5 | 38.2* | 41.7 | -4.9
Cc1cccc(N/N=C(\C(N)=O)C2=NC(C)(C)Cc3ccccc32)c1 | -1.5 | 65.3* | 3.5 | -6.7 | -2.8
COC(=O)Cc1cc(=O)oc2cc(O)ccc12 | 92.2* | 102.3* | 69.2* | 80.1* | 26.1
CC(C)(C)c1cc(C(=O)NCC(=O)OCC(=O)c2cccc([N+](=O)[O-])c2)cc(C(C)(C)C)c1 | -1.2 | 5.8 | 32.3* | -4.8 | -13.5
Cc1cccc2cc(C#N)c(NCCNS(=O)(=O)c3ccc4c(c3)OCCO4)nc12 | 76.0* | 18.7 | ? | 28.2 | -4.7
COC(=O)c1ccc(-c2sc3nc(N4CCOCC4)c4c(c3c2N)CC(C)(C)OC4)o1 | -23.8 | -8.6 | 24.1* | -1.5 | -6.3
N#Cc1c(N)nc2c3c(sc(=N)c2c1N)NC(=O)CC3c1ccccc1 (centres undefined) | 39.5 | 9.6 | 118.7* | 23.2 | -3.3
COc1ccc(C(CC(=O)O)NC(=O)c2ccccc2[N+](=O)[O-])cc1 (centres undefined) | -2.4 | 3.3 | ? | 2.0 | -2.2
N#Cc1nc(/C=C/c2ccccc2)oc1NCCCN1CCOCC1 | 31.9 | 53.9* | 3.9 | 14.1 | -4.5
CCN(C[C@H]1N[C@@](Cc2ccccc2)(C(=O)OC)[C@H]2C(=O)N(C)C(=O)[C@@H]12)C(=O)Nc1ccccc1 | nt | nt | nt | nt | -6.6
Cc1cc(/C=C2\SC(=O)N(C)C2=O)c(C)n1-c1ccc(O)cc1 | nt | nt | -2.5 | nt | -19.8
SMILES | Runt-SMMHC FRET | Hck-Nef inh | RanGTP-Imp inh | Runt-CBFb FRET | CaV13 FRET inh
Cc1ccc(CNC(=O)CNC(=O)[C@@H]2Cc3ccccc3CN2C(=O)OC(C)(C)C)cc1 | nt | nt | 1.0 | nt | -14.2
COc1ccc(C2=CC(c3ccco3)n3ncnc3N2)cc1 (centres undefined) | 86.6* | -48.2 | nt | -63.6 | nt
CCOCCCNC(=O)c1cn(C)c2ccc(S(=O)(=O)N3CCCC3)cc2c1=O | nt | nt | 0.5 | nt | -13.7
Cc1ccc(S(=O)(=O)c2c(N)n(CCCN(C)C)c3nc4ccccc4nc23)cc1 | 21.0 | 94.5* | 1.5 | 8.3 | -18.7
CCCn1nc(NC(=O)C2CCCO2)c2cc3cc(C)ccc3nc21 (centres undefined) | 58.7* | 39.8 | 55.7* | 42.9 | -5.8
Cc1ccc(S(=O)(=O)NNC(=O)Nc2ccc(C)c(C)c2)c(C)c1 | nt | nt | -5.4 | nt | -3.3
O=Cc1cn(-c2ccccc2)nc1-c1ccc(F)cc1 | nt | nt | 1.7 | nt | -4.5
COc1cccc(/C(O)=C/c2nc3ccc(C(=O)NCCc4ccc(Cl)cc4)cc3[nH]c2=O)c1 | 10.2 | 4.7 | 31.6* | -11.0 | -3.6
CC(C)NC(=O)c1ccc(N(Cc2ccc(Cl)cc2)S(C)(=O)=O)cc1 | nt | nt | 4.5 | nt | -11.3
CC(=O)c1sc2nc(-c3ccc(C)cc3)c3c(c2c1N)CCCC3 | 10.3 | 4.5 | 66.4* | 3.0 | -5.2
Cc1cccc2cc(C#N)c(NCCNC(=O)NC3CCCCC3)nc12 | 75.1* | 8.9 | 2.6 | 54.9* | -4.0
COc1ccc(C(=O)NCCNc2nc3c(C)cccc3cc2C#N)cc1OC | nt | nt | 39.5* | nt | -5.0
Nc1ccc(Sc2ccc([N+](=O)[O-])cc2)cc1 | -3.9 | -23.0 | 0.9 | -0.5 | 1.5
Cc1ccc(CNC(=O)CCNS(=O)(=O)c2ccc3c(c2)c(=O)n(C)c(=O)n3C)cc1 | 1.8 | 0.1 | 8.1 | -1.2 | -7.2
Cc1cccn2c(=O)c(/C=C(\C#N)C(=O)NCc3ccco3)c(N3CCCCC3)nc12 | 59.5* | 3.3 | 2.2 | 64.7* | -5.0
CCCCOc1ccc(/C=C2/Sc3ccccc3C2=O)cc1 | -11.9 | -3.0 | 14.4 | -1.7 | -4.0
Cc1csc2c(=O)sc(NC(=O)c3ccc(F)cc3)nc12 | 20.7 | 22.4 | -4.1 | 8.8 | -1.3
O=C(Cn1c(=O)cnc2ccccc21)N1CCN(S(=O)(=O)c2ccccc2Br)CC1 | nt | nt | nt | nt | -15.3
O=C(NCCCN1CCCC1=O)c1cccc(S(=O)(=O)N2CCCCC2)c1 | nt | nt | nt | nt | -18.7
O=c1oc2c(CN3CCOCC3)c(O)ccc2c2c1CCC2 | 54.1* | 85.5* | nt | 20.6 | -5.0
COc1cc(C2C3=C(CC(C)(C)CC3=O)N(C)C3=C2C(=O)CC(C)(C)C3)cc(Br)c1O | nt | nt | ? | nt | 35.5*
O=C(CN1CCN(c2ccccc2)CC1)Nc1ccccc1C(F)(F)F | -4.2 | 1.5 | 1.5 | 79.5* | -1.7
Cc1ccc2cc(C#N)c(NCCNC(=O)C3CCC3)nc2c1C | 78.3* | 8.0 | 19.3* | 37.9 | -3.5
Cc1cc(-n2c(C)cc(C(=O)CSc3ncnc4ccccc34)c2C)no1 | 110.4* | 5.3 | 0.1 | 33.5 | -4.1
COc1cc(C(=O)NCCCNc2nc3c(C)cc(C)cc3cc2C#N)cc(OC)c1OC | 22.9 | 34.1 | 2.1 | 16.4 | 58.6*
N#C[C@@H]1[C@@H]2C(=O)N(c3ccc4c(c3)OCCO4)C(=O)[C@@H]2C2c3ccccc3C=CN21 (some centres undefined) | -58.7 | 0.6 | 19.4* | -16.6 | nt
CCOC(=O)C1=C(C)NC2=C(C(=O)CCC2)C1c1cccs1 (centres undefined) | 2.2 | 5.5 | -0.3 | -0.8 | 0.7
CCCc1cc(Nc2c(C)n(C)n(-c3ccccc3)c2=O)n2c(nc3ccccc32)c1C#N | 44.0 | 0.3 | 107.4* | 26.6 | -1.7
